The values that follow come from ChEMBL document CHEMBL1124739, “Selective class III antiarrhythmic agents. 1 Bis(arylalkyl)amines” (J Med Chem, 1990).

Usually bioavailability stands for dose-corrected exposure relative to a reference, in per cent. High values mean much systemic uptake, low ones little systemic uptake. Broadly, the logD is the decadic logarithm of the distribution of all forms, ionised or not, between an organic phase and buffer at a given pH.

The species entered for data set [1] is Cavia porcellus. The data set can be described thus: The degree of cardiac depression produced by a concentration of 10 E-4 M was determined in guinea pig. It is filed as functional. An outline of the steps:
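Cardiac depression was measured at 10⁻⁴ M in the isolated guinea pig left atrial preparation and taken as an index of class I activity.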

The species named for data set [2] is Cavia porcellus. The data set is described as follows: Concentration required to prolong the effective refractory period (ERP) by 25% in isolated guinea pig left atria. It is filed as functional. The method, boiled down:
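Isolated guinea pig left atria were studied by the extrastimulus technique. The molar concentration raising ERP by 25% (ED25) was determined. Values are the mean of two similar determinations, ±4%.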

The nature of data set [3]: Oral bioavailability in dog. It is filed as ADME, organism-based, Canis lupus familiaris. Particulars: in vivo.
Data set [4] in a line: Oral bioavailability in man. Type of data set: ADME, organism-based. Particulars: human, in vivo.
The nature of data set [5]: Distribution coefficient at pH 7.4. It is filed as physicochemical. The note with it: octanol/water.
The species named for data set [6] is Cavia porcellus. The data set is described as follows: Action potential duration (APD90) repolarization in guinea pig right papillary muscle was determined at concentration 10E-6 M. It is filed as functional, Muscle tissue. The method, boiled down: (§1)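 Isolated guinea pig right papillary muscle exposed to the concentration given in each line. Action potential duration was read at 50% and 90% repolarization, and phase 0 maximum rate of depolarization (MRD) was also recorded. Values are means ± SD of 30 or 31 observations from three preparations, compared with control by t test.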

The species named for data set [7] is Cavia porcellus. The data set can be described thus: Action potential duration (APD90) repolarization in guinea pig right papillary muscle was determined at concentration 5 x 10E-8 M. Type of data set: functional, Muscle tissue. The method, boiled down:
as §1

For data set [8], the species on record is Cavia porcellus. The data set can be described thus: Action potential duration (APD90) repolarization in guinea pig right papillary muscle was determined at concentration 5 x 10E-9 M. Type of data set: functional, Muscle tissue. An outline of the steps: as §1
The species entered for data set [9] is Cavia porcellus. The data set can be described thus: Action potential duration (APD50) repolarization in guinea pig right papillary muscle was determined at concentration 10E-6 M. Type of data set: functional, Muscle tissue. An outline of the steps: as §1
Data set [10] is filed under the species Cavia porcellus. The data set can be described thus: Action potential duration (APD50) repolarization in guinea pig right papillary muscle was determined at concentration 5 x 10E-8 M. It is filed as functional, Muscle tissue. An outline of the steps: as §1
The species entered for data set [11] is Cavia porcellus. The data set is described as follows: Action potential duration (APD50) repolarization in guinea pig right papillary muscle was determined at concentration 5 x 10E-9 M. Type of data set: functional, Muscle tissue. The method, boiled down:
as §1

Data set [12] is filed under the species Cavia porcellus. The data set can be described thus: Maximum rate of depolarization (MRD) during phase 0 in guinea pig right papillary muscle was determined at concentration 5 x 10E-8 M. Type of data set: functional, Muscle tissue. The method, boiled down:
as §1

For data set [13], the species on record is Cavia porcellus. The data set is described as follows: Maximum rate of depolarization (MRD) during phase 0 in guinea pig right papillary muscle was determined at concentration 5 x 10E-9 M. It is filed as functional, Muscle tissue. The method, boiled down:
as §1

Data set [14] is filed under the species Cavia porcellus. The data set can be described thus: Maximum rate of depolarization (MRD) during phase 0 in guinea pig right papillary muscle was determined at concentration 10E-6 M. It is filed as functional, Muscle tissue. An outline of the steps:
as §1

The species named for data set [15] is Cavia porcellus. The data set can be described thus: Maximum rate of depolarization (MRD) during phase 0 in guinea pig right papillary muscle was determined at concentration 2 x 10E-5 M. It is filed as functional, Muscle tissue. An outline of the steps: as §1
For data set [16], the species on record is Cavia porcellus. The data set is described as follows: Action potential duration (APD50) repolarization in guinea pig right papillary muscle was determined at concentration 2 x 10E-5 M. It is filed as functional, Muscle tissue. An outline of the steps: as §1

Molecules are shown by their SMILES. “And” between values parts separate entries of the source, which are not always exact repeats. Equal values may be shown once.

With `CNC(=O)c1ccc(OCCN(C)CCc2ccc(NS(C)(=O)=O)cc2)cc1.Cl`, the Cardiac depression in data set [1] is 5%. Besides, in data set [2], the ED25 is 1.5 µM.

For `CN(CCOc1ccc(NS(C)(=O)=O)cc1)CCc1ccc(NS(C)(=O)=O)cc1` [DOFETILIDE], the bioavailability in data set [3] worked out at 72%; in data set [4] it was 100%. For the same molecule, in data set [5], the log distribution coefficient (logD) is 0.96. Moreover, the APD90 in data set [6] is 288 ms; in data set [7] it was 246 ms; in data set [8], <209 ms and <273 ms. In data set [1], this molecule gave a Cardiac depression of 0%. The APD50 in data set [9] came out at 223 ms; in data set [10], 197 ms; in data set [11] it was 170 ms; in data set [16], 209 ms. In [2], this molecule gave an ED25 of 0.13 µM. For the same molecule, the MRD in data set [12] is reported as 273 V s-1; in data set [13], 261 V s-1; in data set [14], 269 V s-1; in [15], 273 V s-1.

In data set [1], `CN(CCCOc1ccc(NS(C)(=O)=O)cc1)CCc1ccc(NS(C)(=O)=O)cc1.Cl` returned a Cardiac depression of 44%. Also, the ED25 in [2] worked out at 20 µM.

`CN(CCCCc1ccc(NS(C)(=O)=O)cc1)CCc1ccc(NS(C)(=O)=O)cc1`: the Cardiac depression in data set [1] came to 32%. The ED25 in data set [2] was found to be 67 µM.

Consider `CN(CCOc1ccc(C(F)(F)F)cc1)CCc1ccc(NS(C)(=O)=O)cc1.Cl`, for which the Cardiac depression in data set [1] turned out to be 30%. Further, the ED25 in data set [2] was 90 µM.

In data set [1], `CC(C)NCC(O)c1ccc(NS(C)(=O)=O)cc1` (configuration not stated) [SOTALOL] had a Cardiac depression of 5%. The molecule also had an ED25 in [2] of 200 µM.

In turn, `CN(CCOc1cccc(NS(C)(=O)=O)c1)CCc1ccc(NS(C)(=O)=O)cc1` returned a Cardiac depression in data set [1] of 9%. The same molecule had an ED25 in data set [2] of 3 µM.

With `COC(=O)c1ccc(OCCN(C)CCc2ccc(NS(C)(=O)=O)cc2)cc1`, the Cardiac depression in data set [1] is given as 47%. In [2], this molecule displayed an ED25 of 4.1 µM.

Take `CN(CCOc1ccc(S(N)(=O)=O)cc1)CCc1ccc(NS(C)(=O)=O)cc1`: the Cardiac depression in data set [1] is 7%. In addition, the ED25 in data set [2] came out at 2.2 µM.

In data set [1], `CN(CCOc1ccc(C(N)=O)cc1)CCc1ccc(NS(C)(=O)=O)cc1` showed a Cardiac depression of 7%. This molecule also came in with an ED25 in data set [2] of 1.5 µM.

As to `Cc1ccc(OCCN(C)CCc2ccc(NS(C)(=O)=O)cc2)c(C(N)=O)c1.Cl`, in data set [1], the Cardiac depression worked out at 22%. This molecule also showed an ED25 in data set [2] of 1 µM.

Turning to `CN(CCCCOc1ccc(NS(C)(=O)=O)cc1)CCc1ccc(NS(C)(=O)=O)cc1.Cl`, the Cardiac depression in [1] was 23%. This molecule registered an ED25 in data set [2] of 40 µM.

On to `CN(CCCc1ccc(NS(C)(=O)=O)cc1)CCc1ccc(NS(C)(=O)=O)cc1`, for which, in data set [1], the Cardiac depression amounted to 23%. In data set [2], this molecule yielded an ED25 of 2.7 µM.

Turning to `CN(CCOC(c1ccccc1)c1ccc(NS(C)(=O)=O)cc1)CCc1ccc(NS(C)(=O)=O)cc1` (configuration not stated), in data set [1], the Cardiac depression turned out to be 35%. The molecule also gave an ED25 in data set [2] of 12 µM.

`CN(CCOc1ccc(CC(N)=O)cc1)CCc1ccc(NS(C)(=O)=O)cc1` displayed a Cardiac depression in data set [1] of 7%. In data set [2], this molecule showed an ED25 of 10 µM.

As to `CN(CCOc1ccc(NS(C)(=O)=O)cc1Cl)CCc1ccc(NS(C)(=O)=O)cc1`, the Cardiac depression in data set [1] turned out to be 16%. The ED25 in data set [2] was found to be 18 µM.

The molecule `CN(CCc1ccc(NS(C)(=O)=O)cc1)CCc1ccc(NS(C)(=O)=O)cc1` returned a Cardiac depression in data set [1] of 20%. Also, the ED25 in data set [2] came out at 2 µM.

As for `CCN(CC)C(=O)c1ccc(OCCN(C)CCc2ccc(NS(C)(=O)=O)cc2)cc1`, the Cardiac depression in [1] amounted to 9%. Moreover, in data set [2], the ED25 came out at 32 µM.

In turn, `CN(CCOc1ccccc1NS(C)(=O)=O)CCc1ccc(NS(C)(=O)=O)cc1.Cl` registered a Cardiac depression in data set [1] of 19%. For the same molecule, the ED25 in data set [2] was 2.5 µM.

For the molecule `CN(CCOc1cccc(C(N)=O)c1)CCc1ccc(NS(C)(=O)=O)cc1`, in data set [1], the Cardiac depression is on record as 3%. The molecule further registered an ED25 in data set [2] of 0.82 µM.

In data set [1], `CN(CCSc1ccc(NS(C)(=O)=O)cc1)CCc1ccc(NS(C)(=O)=O)cc1` displayed a Cardiac depression of 21%. In data set [2], this molecule had an ED25 of 0.3 µM.

As for `CNC(=O)Nc1ccc(OCCN(C)CCc2ccc(NS(C)(=O)=O)cc2)cc1.Cl`, the Cardiac depression in data set [1] is reported as 0%. The same molecule gave an ED25 in [2] of 70 µM.

`Cc1ccc(NS(C)(=O)=O)c(OCCN(C)CCc2ccc(NS(C)(=O)=O)cc2)c1.Cl` registered a Cardiac depression in data set [1] of 24%. Further, in [2], the ED25 stood at 17 µM.

For `CN(CCOc1ccc(C(=O)N2CCOCC2)cc1)CCc1ccc(NS(C)(=O)=O)cc1.Cl`, the Cardiac depression in data set [1] is 15%. In data set [2], this molecule showed an ED25 of 20 µM.
